Data as given in ChEMBL document CHEMBL3734668, “Evaluation of small molecule SecA inhibitors against methicillin-resistant Staphylococcus aureus” (Bioorg Med Chem, 2015).
Values after ≈ are worked out from the molar mass of the structure shown. Active and inactive are the calls of the source. The rule behind the calls is not given here.

Assays:
[1] = test system: Staphylococcus aureus; assay: Potency index, ratio of MIC for ampicillin to MIC for test compound against Methicillin resistant Staphylococcus aureus; format: functional
[2] = target: T1, Protein translocase subunit SecA 1 (Staphylococcus aureus (strain NCTC 8325)) (UniProt O06446); assay: Inhibition of Staphylococcus aureus SecA1 assessed as reduction in secretion of enterotoxin B at 10 uM by Western blot analysis
T1 sequence (whole entry): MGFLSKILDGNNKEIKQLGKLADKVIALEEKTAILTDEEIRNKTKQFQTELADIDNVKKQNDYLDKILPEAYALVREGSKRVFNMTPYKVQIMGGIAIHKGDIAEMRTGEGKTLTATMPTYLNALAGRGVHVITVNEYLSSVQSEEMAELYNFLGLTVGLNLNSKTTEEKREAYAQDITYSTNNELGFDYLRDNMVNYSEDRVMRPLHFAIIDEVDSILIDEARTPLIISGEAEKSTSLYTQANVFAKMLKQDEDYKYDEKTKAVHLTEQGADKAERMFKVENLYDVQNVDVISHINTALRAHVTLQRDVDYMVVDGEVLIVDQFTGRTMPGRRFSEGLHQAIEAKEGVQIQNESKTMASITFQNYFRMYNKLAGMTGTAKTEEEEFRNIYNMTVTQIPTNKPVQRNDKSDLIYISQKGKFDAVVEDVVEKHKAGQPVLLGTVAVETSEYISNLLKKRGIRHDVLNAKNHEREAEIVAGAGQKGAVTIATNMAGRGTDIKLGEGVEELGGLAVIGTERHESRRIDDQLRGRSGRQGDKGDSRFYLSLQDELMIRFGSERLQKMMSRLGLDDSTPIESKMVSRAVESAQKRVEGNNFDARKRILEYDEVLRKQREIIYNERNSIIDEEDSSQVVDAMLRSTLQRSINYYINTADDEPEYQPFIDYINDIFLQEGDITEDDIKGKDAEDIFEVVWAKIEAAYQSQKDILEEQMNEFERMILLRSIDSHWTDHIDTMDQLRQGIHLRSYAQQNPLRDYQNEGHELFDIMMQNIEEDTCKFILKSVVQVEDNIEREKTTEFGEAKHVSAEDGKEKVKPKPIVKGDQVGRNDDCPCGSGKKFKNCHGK
Summary of the method: (§1)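 S. aureus Mu50 grown in LB at 37 °C; inhibitor added at mid-log phase and cultures sampled at several time points. Supernatants separated by centrifugation, filtered 0.45 μm, and probed by Western blot with antibodies to α-hemolysin, TSST-1 or enterotoxin B.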

[3] = test system: Staphylococcus aureus; assay: Bacteriostatic activity against NorA deficient Staphylococcus aureus K1758; format: functional
Summary of the method: (§2)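 Broth microdilution MIC per CLSI guidance in LB, 37 °C, shaking 250 rpm, 24 hr; run in triplicate in three separate experiments. MIC taken as lowest inhibitor concentration with no growth. Compounds from DMSO stocks; untreated controls carry equal DMSO.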

[4] = test system: Staphylococcus aureus; assay: Effect on general protein synthesis in Staphylococcus aureus Mu50 at 10 uM measured within 15 hrs; format: ADME, organism-based; settings: in vivo
[5] = target: T1, Protein translocase subunit SecA 1 (Staphylococcus aureus (strain NCTC 8325)); assay: Inhibition of Staphylococcus aureus SecA1 assessed as reduction in secretion of TSST-1 at 10 uM by Western blot analysis; summary of the method: as §1
[6] = test system: Staphylococcus aureus; assay: Potency index, ratio of MIC for norfloxacin to MIC for test compound against Methicillin resistant Staphylococcus aureus; format: functional
[7] = target: T2, Protein translocase subunit SecA 2 (Staphylococcus aureus (strain NCTC 8325), UniProt Q2FUW6); assay: Inhibition of Staphylococcus aureus ATCC 35556 SecA2 expressed in Escherichia coli BL21-gammaDE3 assessed as reduction in intrinsic ATPase activity incubated for 3 hrs measured by malachite green colorimetric method
T2 sequence (Q2FUW6 whole entry): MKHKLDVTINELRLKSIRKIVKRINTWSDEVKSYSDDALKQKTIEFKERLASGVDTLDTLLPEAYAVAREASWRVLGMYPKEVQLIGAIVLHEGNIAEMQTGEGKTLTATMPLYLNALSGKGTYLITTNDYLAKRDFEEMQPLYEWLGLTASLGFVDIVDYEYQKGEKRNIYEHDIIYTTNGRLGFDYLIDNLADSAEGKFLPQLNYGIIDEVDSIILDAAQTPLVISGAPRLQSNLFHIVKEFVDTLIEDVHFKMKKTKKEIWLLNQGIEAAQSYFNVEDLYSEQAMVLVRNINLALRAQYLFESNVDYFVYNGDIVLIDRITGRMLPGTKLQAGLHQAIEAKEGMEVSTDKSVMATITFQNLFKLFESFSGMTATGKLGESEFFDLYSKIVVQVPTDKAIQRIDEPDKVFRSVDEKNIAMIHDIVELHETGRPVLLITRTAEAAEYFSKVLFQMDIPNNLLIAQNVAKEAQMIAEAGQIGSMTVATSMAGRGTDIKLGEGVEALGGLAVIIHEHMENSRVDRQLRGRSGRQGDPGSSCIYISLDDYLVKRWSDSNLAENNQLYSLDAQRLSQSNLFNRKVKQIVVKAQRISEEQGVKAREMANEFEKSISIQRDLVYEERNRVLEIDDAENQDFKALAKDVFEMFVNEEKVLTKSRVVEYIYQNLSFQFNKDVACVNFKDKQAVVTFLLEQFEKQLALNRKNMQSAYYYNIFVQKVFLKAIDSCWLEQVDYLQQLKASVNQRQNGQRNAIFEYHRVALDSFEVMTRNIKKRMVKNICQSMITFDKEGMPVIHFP

[8] = test system: Staphylococcus aureus; assay: Bacteriostatic activity against Staphylococcus aureus Newman after 24 hrs; format: functional; summary of the method: as §2
[9] = test system: Staphylococcus aureus; assay: Bacteriostatic activity against Staphylococcus aureus Mu50 after 24 hrs; format: functional; settings: Mu50, 24 h
Summary of the method: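 Broth microdilution per CLSI guidelines in LB. Inhibitor added to dilute early-log culture (OD600 ≈ 0.05), 37 °C, 250 rpm, 24 hrs. Run in triplicate in three separate experiments. MIC read as the lowest concentration with no growth.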

[10] = target: T3, Protein translocase subunit SecA 1 (Staphylococcus aureus (strain NCTC 8325), UniProt O06446); assay: Inhibition of Staphylococcus aureus ATCC 35556 SecA1 liposome dependent proOmpA translocation incubated for 1.5 hrs measured by Western blot analysis
T3 sequence (O06446 whole entry): T1 sequence (whole entry)
Summary of the method: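 Per 0.1 ml: 50 mM Tris-HCl pH 7.6, 20 mM NH4Cl, 25 mM KCl, 2 mM Mg(OAc)2, ATP-regenerating system, 1.5 μg SaSecA1, 100 ng SecB, 120 ng proOmpA, 120 μg liposomes, with varying inhibitor; 30 °C, 1.5 hr. Translocated proOmpA scored as proteinase K-protected, quantified by Western blot; n = 3.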

[11] = test system: Staphylococcus aureus; assay: Bactericidal activity against Methicillin sensitive Staphylococcus aureus ATCC 6538 assessed as CFU reduction for 1 hr; format: functional, organism-based
Summary of the method: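 Log-phase LB cultures (OD600 ≈ 0.5) mixed with a range of inhibitor concentrations, shaken at 1,000 rpm, 37 °C, 1 hr, under normal room light. Cultures serially diluted in LB, plated on LB agar, incubated overnight at 37 °C. CFU counted; bactericidal effect taken as CFU reduction versus untreated control.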

[12] = test system: Staphylococcus aureus; assay: Bacteriostatic activity against wild type Staphylococcus aureus 8325-4; format: functional; summary of the method: as §2
[13] = test system: Staphylococcus aureus; assay: Bacteriostatic activity against Staphylococcus aureus ATCC 6538 after 24 hrs; format: functional; settings: ATCC 6538, 24 h
[14] = test system: Staphylococcus aureus; assay: Potency index, ratio of MIC for vancomysin to MIC for test compound against Methicillin resistant Staphylococcus aureus; format: functional

## CCCCCCC1c2ccc(O)cc2Oc2cc(O)ccc21
[1]
  Ratio: 250
[2]
  inhibition: Active
[3]
  MIC: 4 µg/mL (≈ 13.4 µM)
[4]
  Activity: Non-toxic
[5]
  inhibition: Active
[6]
  Ratio: 7
[7]
  IC50: 15 µM
[8]
  MIC: 4 µg/mL (≈ 13.4 µM)
[9]
  MIC: 4 µg/mL (≈ 13.4 µM)
[10]
  IC50: 4 µM
[11]
  Activity: Dose-dependent effect
[12]
  MIC: 4 µg/mL (≈ 13.4 µM)
[13]
  MIC: 4 µg/mL (≈ 13.4 µM)
[14]
  Ratio: 2
